Laboratory results: publication PMC3855444 (Bioorganic & medicinal chemistry, 2013)

Columns and labels:
[1] = test system: hepatitis C virus (JFH-1); format: cell-based; details: Huh7.5.1 cells infected with JFH-1 (MOI 0.05), HCV core protein at 72 h
Procedure, shortened: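 Huh7.5.1 cells (150,000 per well) were plated and infected with JFH-1 the next day at 0.05 focus forming units per cell. After 5 h the inoculum was replaced with fresh medium containing test compound at three concentrations chosen from the 72 h ATP-based cytotoxicity data. Lysates were harvested 72 h later, loaded at equal total protein, and probed for HCV core by Western blot.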

[2] = test system: UDP-glucuronosyltransferase (UGT); format: in vitro ADME, human; details: 100 μM, HLM

SMILES	anti-HCV activity upon methylation relative to the corresponding parent compound [1]	inhibition of UGT activity, parent versus methylated analogue, in words [2]
COc1cc(O)c2c(c1)O[C@H](c1cc(O)c3c(c1)[C@@H](CO)[C@H](c1ccc(O)c(OC)c1)O3)[C@@H](O)C2=O [compound 10, 7-O-Methylsilychristin]	improved anti-HCV activity	–
COc1cc(O)c2c(c1)O[C@H](c1ccc3c(c1)O[C@H](c1ccc(O)c(OC)c1)[C@@H](CO)O3)[C@@H](O)C2=O [compound 2, 7-O-Methylsilybin A]	retained	–
COc1cc(O)c2c(c1)O[C@H](c1ccc3c(c1)O[C@@H](c1ccc(O)c(OC)c1)[C@H](CO)O3)[C@@H](O)C2=O [compound 4, 7-O-Methylsilybin B]	reduced	–
COc1cc(O)c2c(c1)O[C@H](c1ccc3c(c1)O[C@@H](CO)[C@H](c1ccc(O)c(OC)c1)O3)[C@@H](O)C2=O [compound 8, 7-O-Methylisosilybin B]	slight enhancement	–
COc1cc(O)c2c(c1)O[C@H](c1ccc3c(c1)O[C@H](CO)[C@@H](c1ccc(O)c(OC)c1)O3)[C@@H](O)C2=O [compound 6, 7-O-Methylisosilybin A]	reduced	–
COc1cc(O)c2c(c1)O[C@H](c1ccc(O)c3c1[C@@H](CO)[C@H](c1ccc(O)c(OC)c1)O3)[C@@H](O)C2=O [compound 12, 7-O-Methylisosilychristin]	improved anti-HCV activity	more potent than isosilychristin (11)
